According to ChEMBL document CHEMBL3421562, “Bioactive prenylated xanthones from the young fruits and flowers of Garcinia cowa” (J Nat Prod, 2015):
In brackets after ≈: the same amount, converted by molar mass.

How the values were obtained:
Saccharomyces cerevisiae = assay: Inhibition of Saccharomyces cerevisiae alpha-glucosidase using p-nitrophenyl alpha-D-glucoside as substrate at 100 uM preincubated for 0.5 hrs followed by substrate addition measured after 1 hr by colorimetric method relative to control
Procedure, shortened: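 Test compound at 100 μM; enzyme (0.4 U/mL) preincubated with compound 0.5 h at 37 °C in 50 mM K2HPO4−KH2PO4 buffer, 10% DMSO final; reaction started with p-nitrophenyl α-D-glucoside (3 mM), 1 h at 37 °C; stopped with 0.1 M Na2CO3; absorbance read at 405 nm; percent inhibition.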

[1] = Inhibition of Saccharomyces cerevisiae alpha-glucosidase using p-nitrophenyl alpha-D-glucoside as substrate preincubated for 0.5 hrs followed by substrate addition measured after 1 hr by colorimetric method
Procedure, shortened: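 Enzyme (0.4 U/mL) and compound preincubated 0.5 h at 37 °C in 50 mM K2HPO4−KH2PO4 buffer, final DMSO 10%; p-nitrophenyl α-D-glucoside (3 mM) added, further 1 h at 37 °C; terminated with 0.1 M Na2CO3, A405 read immediately as relative hydrolysis rate; IC50 determined; acarbose positive control.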

Bacillus cereus = assay: Antibacterial activity against Bacillus cereus TISTR 688 by 2-fold serial dilution method; format: functional
Bacillus subtilis = assay: Antibacterial activity against Bacillus subtilis TISTR 008 by 2-fold serial dilution method; format: functional
Staphylococcus aureus = assay: Antibacterial activity against Staphylococcus aureus TISTR 1466 by 2-fold serial dilution method; format: functional
Escherichia coli = assay: Antibacterial activity against Escherichia coli TISTR 780 by 2-fold serial dilution method; format: functional
Salmonella typhimurium = assay: Antibacterial activity against Salmonella typhimurium TISTR 292 by 2-fold serial dilution method; format: functional, Salmonella enterica subsp. enterica serovar Typhimurium
Pseudomonas aeruginosa = assay: Antibacterial activity against Pseudomonas aeruginosa TISTR 884 by 2-fold serial dilution method; format: functional

Row | Compound | inhibition (Saccharomyces cerevisiae) [%] | IC50 [1] [µM] | MIC (Bacillus cereus) [mg/L] | MIC (Bacillus subtilis) [mg/L] | MIC (Staphylococcus aureus) [mg/L] | MIC (Escherichia coli) [mg/L] | MIC (Salmonella typhimurium; Salmonella enterica) [mg/L] | MIC (Pseudomonas aeruginosa) [mg/L] | MIC (Salmonella typhimurium; Salmonella enterica subsp. enterica serovar Typhimurium) [mg/L]
1 | CC(C)=CCC/C(C)=C\CC1(C/C=C(\C)CCC=C(C)C)C(=O)C(O)=Cc2oc3cc(O)cc(O)c3c(=O)c21 (stereo not drawn) | 75.8 | 55.3 | 8 (≈ 15 µM) | 8 (≈ 15 µM) | 64 (≈ 120 µM) | 64 (≈ 120 µM) | 64 (≈ 120 µM) | 128 (≈ 240 µM) | –
2 | COc1c(O)c(CC=C(C)C)c2oc3cc(O)c(CC=C(C)C)c(O)c3c(=O)c2c1CC=C(C)C | – | – | 32 (≈ 66.9 µM) | 32 (≈ 66.9 µM) | > 128 | > 128 | 128 (≈ 267 µM) | 128 (≈ 267 µM) | –
3 | COc1c(O)cc2oc3cc4c(c(O)c3c(=O)c2c1C/C=C(\C)CCC=C(C)C)C=CC(C)(C)O4 | 71.7 | 18.6 | 64 (≈ 134 µM) | 64 (≈ 134 µM) | 128 (≈ 269 µM) | 64 (≈ 134 µM) | 128 (≈ 269 µM) | 128 (≈ 269 µM) | –
4 | COc1cc2oc3cc(O)c4c(c3c(=O)c2c(O)c1CC=C(C)C)CCC(C)(C)O4 | – | – | 128 (≈ 312 µM) | – | 128 (≈ 312 µM) | > 128 | 128 (≈ 312 µM) | > 128 | –
5 | GENTAMICIN | – | – | – | – | – | 0.25 | – | 2 | 0.125
6 | CC(C)=CCC/C(C)=C/CC1(CC=C(C)C)C(=O)C(O)=Cc2oc3cc(O)cc(O)c3c(=O)c21 (stereo not drawn) [GARCINIANONE A] | 66.7 | 34 | 4 (≈ 8.61 µM) | 2 (≈ 4.31 µM) | 64 (≈ 138 µM) | 64 (≈ 138 µM) | 64 (≈ 138 µM) | 128 (≈ 276 µM) | –
7 | COc1cc2oc3cc(O)c(OC)c(CC=C(C)C)c3c(=O)c2c(O)c1CC=C(C)C | 73.1 | 8.7 | 16 (≈ 37.7 µM) | 4 (≈ 9.42 µM) | > 128 | > 128 | 128 (≈ 302 µM) | 128 (≈ 302 µM) | –
8 | COc1cc2oc3cc(OC)c(OC)c(CC=C(C)C)c3c(=O)c2c(O)c1CC=C(C)C | 53.8 | – | > 128 | 128 (≈ 292 µM) | 128 (≈ 292 µM) | 64 (≈ 146 µM) | 128 (≈ 292 µM) | 128 (≈ 292 µM) | –
9 | CN[C@H](CC(C)C)C(=O)N[C@H]1C(=O)N[C@@H](CC(N)=O)C(=O)N[C@H]2C(=O)N[C@H]3C(=O)N[C@H](C(=O)N[C@H](C(=O)O)c4cc(O)cc(O)c4-c4cc3ccc4O)[C@H](O)c3ccc(c(Cl)c3)Oc3cc2cc(c3O[C@@H]2O[C@H](CO)[C@@H](O)[C@H](O)[C@H]2O[C@H]2C[C@](C)(N)[C@H](O)[C@H](C)O2)Oc2ccc(cc2Cl)[C@H]1O [VANCOMYCIN] | – | – | 0.25 (≈ 0.173 µM) | 0.25 (≈ 0.173 µM) | 0.25 (≈ 0.173 µM) | – | – | – | –
10 | COc1cc2oc3cc4c(c(O)c3c(=O)c2c(CC=C(C)C)c1OC)C=CC(C)(C)O4 | 62.2 | 26.2 | 128 (≈ 303 µM) | 128 (≈ 303 µM) | > 128 | > 128 | 64 (≈ 151 µM) | 128 (≈ 303 µM) | –
11 | COc1c(O)cc2oc3cc(O)c(CC=C(C)C)c(O)c3c(=O)c2c1CC=C(C)C [MANGOSTIN] | 72 | 7.8 | 8 (≈ 19.5 µM) | 8 (≈ 19.5 µM) | 64 (≈ 156 µM) | 64 (≈ 156 µM) | 64 (≈ 156 µM) | 128 (≈ 312 µM) | –
12 | CC(C)=CCC/C(C)=C/CC1(C/C=C(\C)CCC=C(C)C)C(=O)C(O)=Cc2oc3cc(O)cc(O)c3c(=O)c21 (stereo not drawn) | 62.9 | 36.4 | 8 (≈ 15 µM) | 8 (≈ 15 µM) | > 128 | > 128 | 64 (≈ 120 µM) | 128 (≈ 240 µM) | –
13 | COc1c(O)cc2oc3cc4c(c(O)c3c(=O)c2c1CC=C(C)C)C=CC(C)(C)O4 [MANGOSTANIN] | 70.1 | 34.6 | 4 (≈ 9.79 µM) | 8 (≈ 19.6 µM) | 64 (≈ 157 µM) | > 128 | 128 (≈ 313 µM) | 128 (≈ 313 µM) | –
14 | COc1cc2oc3cc(OC)c(CC=C(C)C)c(O)c3c(=O)c2c(CC=C(C)C)c1O | 56.4 | – | 128 (≈ 302 µM) | 128 (≈ 302 µM) | > 128 | > 128 | 128 (≈ 302 µM) | 128 (≈ 302 µM) | –
15 | COc1cc2oc3cc(O)c4c(c3c(=O)c2c(O)c1CC=C(C)C)C=CC(C)(C)O4 | 50.8 | – | 128 (≈ 313 µM) | 128 (≈ 313 µM) | 128 (≈ 313 µM) | > 128 | 128 (≈ 313 µM) | 128 (≈ 313 µM) | –
16 | COc1cc2oc3cc4c(c(O)c3c(=O)c2c(CC=C(C)C)c1O)C=CC(C)(C)O4 | – | – | 128 (≈ 313 µM) | 128 (≈ 313 µM) | > 128 | > 128 | 128 (≈ 313 µM) | 128 (≈ 313 µM) | –
17 | CC(C)=CCCC1(C)C=Cc2c(c(O)cc3oc4cc5c(c(O)c4c(=O)c23)C=CC(C)(C)O5)O1 (stereo not drawn) | – | – | 64 (≈ 139 µM) | 128 (≈ 278 µM) | > 128 | > 128 | 64 (≈ 139 µM) | 128 (≈ 278 µM) | –
18 | COc1c(O)cc2oc3cc(O)cc(O)c3c(=O)c2c1C/C=C(\C)CCC=C(C)C [RUBRAXANTHONE] | 71.2 | 23.4 | 4 (≈ 9.75 µM) | 2 (≈ 4.87 µM) | > 128 | 64 (≈ 156 µM) | 64 (≈ 156 µM) | 64 (≈ 156 µM) | –
19 | CC(C)=CCC/C(C)=C\CC1(CC=C(C)C)C(=O)C(O)=Cc2oc3cc(O)cc(O)c3c(=O)c21 (stereo not drawn) [GARCINIANONE B] | 69.1 | 11.7 | 2 (≈ 4.31 µM) | 2 (≈ 4.31 µM) | 64 (≈ 138 µM) | 64 (≈ 138 µM) | 64 (≈ 138 µM) | 128 (≈ 276 µM) | –
20 | COc1cc2c(=O)c3c(O)c4c(cc3oc2cc1O)OC(C)(CCC=C(C)C)C=C4 (stereo not drawn) | – | – | 32 (≈ 78.3 µM) | 64 (≈ 157 µM) | > 128 | > 128 | 128 (≈ 313 µM) | 128 (≈ 313 µM) | –
21 | C[C@H]1O[C@H](O[C@H]2[C@H](O)[C@@H](O)[C@@H](O[C@H]3[C@H](O)[C@@H](O)C(O)O[C@@H]3CO)O[C@@H]2CO)[C@H](O)[C@@H](O)[C@@H]1N[C@H]1C=C(CO)[C@@H](O)[C@H](O)[C@H]1O (stereo partly drawn) [ACARBOSE] | – | 8 | – | – | – | – | – | – | –
22 | COc1cc2c(=O)c3c(O)c(C/C=C(\C)CCC=C(C)C)c(O)cc3oc2cc1O [COWAXANTHONE] | – | – | 64 (≈ 156 µM) | 64 (≈ 156 µM) | > 128 | > 128 | 128 (≈ 312 µM) | 128 (≈ 312 µM) | –
